This passage reports MIC and CMC results from ChEMBL document CHEMBL4004832, “Synthesis, surfactant properties and antimicrobial activities of methyl glycopyranoside ethers” (2017).

Converted amounts (≈) assume the structure as drawn.

By MIC is commonly meant the smallest concentration in the dilution series that meets the test's criterion for growth inhibition. High values mean weaker potency, low ones greater potency.

For assay [1], the system named is Listeria monocytogenes. The assay is described as follows: Antibacterial activity against Listeria monocytogenes CIP 103575 after 18 hrs by broth microdilution assay. It counts as functional. To be noted: CIP 103575, 18 h. In short, it runs like this:
(§1)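 Broth MIC testing on Gram-positive strains followed CLSI M100-S17 recommendations. […] Values are in mmol/L. Amoxicillin was the control for Listeria and Enterococcus strains and oxacillin for S. aureus strains.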
(Dilution methods test growth across graded concentrations, often in twofold steps.)

A short description of assay [2]: Surfactant property of the compound in water assessed as critical micelle concentration or minimal hydrotropic concentration by platinum rod based tensiometric method. In outline:
(§2)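 Surface tension of aqueous solutions was measured by a rod method based on the Wilhelmy plate. Water was progressively concentrated with a stock surfactant solution at constant volume. At each concentration, readings continued until stable (SD of the last 5 values 0.2 mN/m). MHC or CMC and the plateau γsat were taken from the tension vs concentration curves.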

The subject of the next assay is Escherichia coli. The assay is described as follows: Antibacterial activity against Escherichia coli ATCC 8739 after 18 hrs by broth microdilution assay. It counts as functional. Particulars: ATCC 8739, 18 h.
Assay [3] concerns Staphylococcus aureus. Kind of assay: Antibacterial activity against Staphylococcus aureus ATCC 29213 after 18 hrs by broth microdilution assay. It counts as functional. Particulars: ATCC 29213, 18 h. In outline: as §1
The next assay deals with Pseudomonas aeruginosa. The assay is described as follows: Antibacterial activity against Pseudomonas aeruginosa ATCC 27853 after 18 hrs by broth microdilution assay. To be noted: ATCC 27853, 18 h. It counts as functional.
The test system of assay [4] is Enterococcus faecalis. Kind of assay: Antibacterial activity against Enterococcus faecalis ATCC 29212 after 18 hrs by broth microdilution assay. To be noted: ATCC 29212, 18 h. It counts as functional. In outline:
as §1

In assay [5] the test system is Enterococcus faecium. The assay is described as follows: Antibacterial activity against […] Enterococcus faecium isolate 0151850763 after 18 hrs by broth microdilution assay. Type of assay: functional. Particulars: isolate 0151850763, 18 h. In short, it runs like this: (§3)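 Enterococcus faecium strains (reference, clinical isolates, VanA isolate) tested by MIC following CLSI recommendations (M100-S17), with amoxicillin as control. […] Values are expressed in mmol/L.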

The test system of assay [6] is Staphylococcus aureus. The assay is described as follows: Antibacterial activity against methicillin-resistant Staphylococcus aureus isolate LY 1999-0053 after 18 hrs by broth microdilution assay. It counts as functional. Particulars: isolate LY 1999-0053, 18 h. In short, it runs like this:
(§4)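 Staphylococcus aureus reference strains and methicillin- and daptomycin-resistant isolates tested by MIC according to CLSI guidance (M100-S17), with oxacillin as control. The endpoint is the lowest concentration with no growth in all replicates versus a negative control at 18 h. Values are reported in mmol/L.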

Assay [7] concerns Staphylococcus aureus. The assay is described as follows: Antibacterial activity against daptomycin-resistant Staphylococcus aureus isolate ST 2015-0188 after 18 hrs by broth microdilution assay. It counts as functional. To be noted: isolate ST 2015-0188, 18 h. In short, it runs like this:
as §4

Assay [8] relates to Staphylococcus aureus. The assay is described as follows: Antibacterial activity against daptomycin-resistant Staphylococcus aureus isolate ST 2014-1288 after 18 hrs by broth microdilution assay. Particulars: isolate ST 2014-1288, 18 h. It counts as functional. In outline: as §4
Assay [9] relates to Staphylococcus aureus. The assay is described as follows: Antibacterial activity against daptomycin-resistant Staphylococcus aureus isolate ST 2015-0989 after 18 hrs by broth microdilution assay. Type of assay: functional. To be noted: isolate ST 2015-0989, 18 h. In short, it runs like this: as §4
Assay [10] relates to Staphylococcus aureus. Kind of assay: Antibacterial activity against Staphylococcus aureus ATCC 25923 after 18 hrs by broth microdilution assay. It counts as functional. To be noted: ATCC 25923, 18 h. In outline: as §4
Assay [11] has as its system Staphylococcus aureus. Kind of assay: Antibacterial activity against methicillin-resistant Staphylococcus aureus LAC USA300 after 18 hrs by broth microdilution assay. Type of assay: functional. In short, it runs like this:
as §4

Assay [12] has as its system Enterococcus faecium. Kind of assay: Antibacterial activity against Enterococcus faecium CIP 103510 after 18 hrs by broth microdilution assay. Type of assay: functional. Particulars: CIP 103510, 18 h. In short, it runs like this: as §3
The test system of assay [13] is Enterococcus faecium. The assay is described as follows: Antibacterial activity against Enterococcus faecium isolate 015205731401 after 18 hrs by broth microdilution assay. Type of assay: functional. To be noted: isolate 015205731401, 18 h. In outline:
as §1

The subject of assay [14] is Enterococcus faecium. The assay is described as follows: Antibacterial activity against Enterococcus faecium isolate 015205261801 after 18 hrs by broth microdilution assay. Type of assay: functional. To be noted: isolate 015205261801, 18 h. In outline:
as §3

In assay [15] the test system is Staphylococcus aureus. Kind of assay: Antibacterial activity against methicillin-resistant Staphylococcus aureus isolate HT 2006-1004 after 18 hrs by broth microdilution assay. Particulars: isolate HT 2006-1004, 18 h. Type of assay: functional. In short, it runs like this: as §4
Assay [16] concerns Staphylococcus aureus. The assay is described as follows: Antibacterial activity against methicillin-resistant Staphylococcus aureus isolate HT 2004-0012 after 18 hrs by broth microdilution assay. Type of assay: functional. Particulars: isolate HT 2004-0012, 18 h. In short, it runs like this:
as §4

Assay [17] concerns Staphylococcus aureus. The assay is described as follows: Antibacterial activity against methicillin-resistant Staphylococcus aureus Mu3 after 18 hrs by broth microdilution assay. Particulars: Mu3, 18 h. It counts as functional. In short, it runs like this:
as §4

Assay [18] relates to Listeria monocytogenes. Kind of assay: Antibacterial activity against Listeria monocytogenes isolate 015170199001 after 18 hrs by broth microdilution assay. Type of assay: functional. Particulars: isolate 015170199001, 18 h. In short, it runs like this: as §1
The subject of assay [19] is Listeria monocytogenes. The assay is described as follows: Antibacterial activity against Listeria monocytogenes isolate 015181840701 after 18 hrs by broth microdilution assay. It counts as functional. To be noted: isolate 015181840701, 18 h. In outline:
as §1

The test system of assay [20] is Staphylococcus aureus. Kind of assay: Antibacterial activity against methicillin-resistant Staphylococcus aureus isolate HT 2002-0417 after 18 hrs by broth microdilution assay. Type of assay: functional. Particulars: isolate HT 2002-0417, 18 h. In outline: as §4
Assay [21] relates to Listeria monocytogenes. Kind of assay: Antibacterial activity against Listeria monocytogenes isolate 015189074801 after 18 hrs by broth microdilution assay. Type of assay: functional. Particulars: isolate 015189074801, 18 h. In short, it runs like this: as §1
Assay [22] has as its system Enterococcus faecalis. The assay is described as follows: Antibacterial activity against Enterococcus faecalis isolate 015206179901 after 18 hrs by broth microdilution assay. It counts as functional. To be noted: isolate 015206179901, 18 h. In short, it runs like this: as §1
Assay [23] is described as follows: Surfactant property of the compound in aqueous solution assessed as critical micelle concentration or minimal hydrotropic concentration. In outline:
as §2

Take `CCCCCCCCOC[C@H]1O[C@H](OC)[C@H](O)[C@@H](O)[C@@H]1O`: the minimal inhibitory concentration (MIC) is 2000 µM (≈ 613 µg/mL) in the assay on Listeria monocytogenes [1]; more than 4000 µM in the assay on Escherichia coli; 2000 µM (≈ 613 µg/mL) in the assay with Staphylococcus aureus [3]; more than 4000 µM against Pseudomonas aeruginosa; more than 4000 µM in the assay on Enterococcus faecalis [4]. Further, in assay [2], the CMC turned out to be 0.434 mmol/L.
Turning to `CCCCCCCCCCCCO[C@H]1[C@H](OC)O[C@@H](C)[C@H](O)[C@H]1O`, the MIC in the assay with Listeria monocytogenes [1] was 90 µM (≈ 31.2 µg/mL); against Enterococcus faecium [5] it was 50 µM (≈ 17.3 µg/mL); in the assay on Staphylococcus aureus [6] it was 90 µM (≈ 31.2 µg/mL); against Staphylococcus aureus [7], 180 µM (≈ 62.4 µg/mL); against Staphylococcus aureus [8], 90 µM (≈ 31.2 µg/mL); in the assay on Staphylococcus aureus [9] it was 180 µM (≈ 62.4 µg/mL). In addition, the MIC in the assay with Staphylococcus aureus [10] stood at 90 µM (≈ 31.2 µg/mL); with Staphylococcus aureus [11], 90 µM (≈ 31.2 µg/mL); against Enterococcus faecium [12], 50 µM (≈ 17.3 µg/mL); against Enterococcus faecium [13], 20 µM (≈ 6.93 µg/mL); in the assay with Enterococcus faecium [14] it was 50 µM (≈ 17.3 µg/mL); in the assay with Staphylococcus aureus [15], 90 µM (≈ 31.2 µg/mL). For the same compound, the MIC came to 50 µM (≈ 17.3 µg/mL) against Staphylococcus aureus [16]; 180 µM (≈ 62.4 µg/mL) against Staphylococcus aureus [17]; 90 µM (≈ 31.2 µg/mL) against Listeria monocytogenes [18]; 90 µM (≈ 31.2 µg/mL) in the assay on Listeria monocytogenes [19]; 90 µM (≈ 31.2 µg/mL) against Staphylococcus aureus [20]; 50 µM (≈ 17.3 µg/mL) against Staphylococcus aureus [3]. The MIC stood at 90 µM (≈ 31.2 µg/mL) against Listeria monocytogenes [21], 50 µM (≈ 17.3 µg/mL) against Enterococcus faecalis [22] and 50 µM (≈ 17.3 µg/mL) in the assay with Enterococcus faecalis [4].
With `CCCCCCCCCCCCOC[C@H]1O[C@H](OC)[C@H](O)[C@@H](O)[C@@H]1O`, the minimum inhibitory concentration (MIC) in the assay on Listeria monocytogenes [1] and against Staphylococcus aureus [3] was 40 µM (≈ 14.5 µg/mL) throughout. The CMC in [2] stood at 0.03 mmol/L.
In the case of `CCCCC[C@@H]1OC[C@H]2O[C@H](OC)[C@H](O)[C@@H](O)[C@@H]2O1`, the minimal inhibitory concentration (MIC) in the assay with Listeria monocytogenes [1], against Escherichia coli, against Staphylococcus aureus [3], with Pseudomonas aeruginosa and against Enterococcus faecalis [4] was more than 4000 µM throughout. Further, the CMC in assay [2] is 6.5 mmol/L.
Take `CCCCCCOC[C@H]1O[C@H](OC)[C@H](O)[C@@H](O)[C@@H]1O`: the minimal inhibitory concentration (MIC) in the assay with Listeria monocytogenes [1], against Escherichia coli, against Staphylococcus aureus [3], in the assay on Pseudomonas aeruginosa and in the assay with Enterococcus faecalis [4] was more than 4000 µM throughout. For the same compound, the CMC in [2] was determined as 13.4 mmol/L.
With `CCCCCCCCCCCC(=O)OC[C@H]1O[C@H](O[C@]2(CO)O[C@H](CO)[C@@H](O)[C@@H]2O)[C@H](O)[C@@H](O)[C@@H]1O`, the CMC in [23] worked out at 0.25 mmol/L.
With `CCCC[C@@H]1OC[C@H]2O[C@H](OC)[C@H](O)[C@@H](O)[C@@H]2O1`, the MIC in the assay with Listeria monocytogenes [1], in the assay on Escherichia coli, in the assay with Staphylococcus aureus [3], with Pseudomonas aeruginosa and against Enterococcus faecalis [4] was more than 4000 µM throughout. Besides, the CMC in assay [2] was found to be 82 mmol/L.
In the case of `CCCCCCCCCCCCO[C@@H]1O[C@H](CO)[C@@H](O)[C@H](O)[C@H]1O`, in [23], the CMC was 0.19 mmol/L.
For `CCCCCCCCCCC[C@@H]1OC[C@H]2O[C@H](OC)[C@H](O)[C@@H](O)[C@@H]2O1`, in assay [2], the CMC was more than 0.06 mmol/L.
As for `CCCCCCCCCCCCOC[C@H]1OC(O)[C@H](O)[C@@H](O)[C@@H]1O` (stereo partly drawn), the CMC in [23] came out at 0.5 mmol/L.
With `CCCCCCCCCCC[C@@H]1OC[C@H]2O[C@@H](OC)[C@H](O)[C@@H](O)[C@@H]2O1`, the MIC is 40 µM (≈ 14.4 µg/mL) with Listeria monocytogenes [1]; 90 µM (≈ 32.4 µg/mL) with Enterococcus faecium [5]; 180 µM (≈ 64.9 µg/mL) against Staphylococcus aureus [6]; 180 µM (≈ 64.9 µg/mL) with Staphylococcus aureus [7]; 180 µM (≈ 64.9 µg/mL) in the assay with Staphylococcus aureus [8]; 180 µM (≈ 64.9 µg/mL) with Staphylococcus aureus [9]. In addition, the MIC with Staphylococcus aureus [10] turned out to be 180 µM (≈ 64.9 µg/mL); in the assay on Staphylococcus aureus [11], 180 µM (≈ 64.9 µg/mL); against Enterococcus faecium [12] it was 90 µM (≈ 32.4 µg/mL); in the assay with Enterococcus faecium [13] it was 40 µM (≈ 14.4 µg/mL); in the assay on Enterococcus faecium [14] it was 20 µM (≈ 7.21 µg/mL); in the assay on Staphylococcus aureus [15], 180 µM (≈ 64.9 µg/mL). For the same compound, the MIC against Staphylococcus aureus [16] turned out to be 180 µM (≈ 64.9 µg/mL); against Staphylococcus aureus [17], 180 µM (≈ 64.9 µg/mL); in the assay with Listeria monocytogenes [18] it was 40 µM (≈ 14.4 µg/mL); against Listeria monocytogenes [19], 180 µM (≈ 64.9 µg/mL); in the assay on Staphylococcus aureus [20], 370 µM (≈ 133 µg/mL); in the assay with Staphylococcus aureus [3], 180 µM (≈ 64.9 µg/mL). Moreover, the minimum inhibitory concentration (MIC) in the assay with Listeria monocytogenes [21] came to 40 µM (≈ 14.4 µg/mL); with Enterococcus faecalis [22] it was 90 µM (≈ 32.4 µg/mL); against Enterococcus faecalis [4] it was 180 µM (≈ 64.9 µg/mL).
